In ChEMBL document CHEMBL2040715, “Discovery of a Potent HIV Integrase Inhibitor that Leads to a Prodrug with Significant anti-HIV Activity” (ACS Med Chem Lett, 2011):
pIC50: −log10 of the molar value.

Key:
[1] = biological target: T1, UDP-glucuronosyltransferase 1A6 (Homo sapiens, UniProt P19224); test: Activity at UGT1A6 in human liver microsomes at 50 uM incubated for 3 mins prior to NADPH-addition measured up to 120 mins by HPLC/UV analysis; type: ADME, Microsome
T1 sequence (P19224 whole entry): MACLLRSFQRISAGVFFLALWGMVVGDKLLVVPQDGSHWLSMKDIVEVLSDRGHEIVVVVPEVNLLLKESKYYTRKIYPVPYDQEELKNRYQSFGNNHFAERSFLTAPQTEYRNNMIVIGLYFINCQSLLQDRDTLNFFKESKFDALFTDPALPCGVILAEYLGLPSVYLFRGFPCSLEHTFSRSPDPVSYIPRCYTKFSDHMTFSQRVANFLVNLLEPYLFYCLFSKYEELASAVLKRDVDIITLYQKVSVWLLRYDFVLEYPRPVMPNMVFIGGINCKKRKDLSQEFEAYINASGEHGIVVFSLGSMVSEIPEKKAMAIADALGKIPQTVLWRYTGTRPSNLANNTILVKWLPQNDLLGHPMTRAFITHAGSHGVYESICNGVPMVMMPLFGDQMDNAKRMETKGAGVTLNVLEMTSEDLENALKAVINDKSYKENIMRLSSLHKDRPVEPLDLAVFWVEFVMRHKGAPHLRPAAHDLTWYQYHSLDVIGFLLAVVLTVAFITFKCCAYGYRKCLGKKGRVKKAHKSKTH

[2] = biological target: T2, UDP-glucuronosyltransferase 1A4 (Homo sapiens, UniProt P22310); test: Activity at UGT1A4 in human liver microsomes at 50 uM incubated for 3 mins prior to NADPH-addition measured up to 120 mins by HPLC/UV analysis; type: ADME, Microsome
T2 sequence (P22310 whole entry): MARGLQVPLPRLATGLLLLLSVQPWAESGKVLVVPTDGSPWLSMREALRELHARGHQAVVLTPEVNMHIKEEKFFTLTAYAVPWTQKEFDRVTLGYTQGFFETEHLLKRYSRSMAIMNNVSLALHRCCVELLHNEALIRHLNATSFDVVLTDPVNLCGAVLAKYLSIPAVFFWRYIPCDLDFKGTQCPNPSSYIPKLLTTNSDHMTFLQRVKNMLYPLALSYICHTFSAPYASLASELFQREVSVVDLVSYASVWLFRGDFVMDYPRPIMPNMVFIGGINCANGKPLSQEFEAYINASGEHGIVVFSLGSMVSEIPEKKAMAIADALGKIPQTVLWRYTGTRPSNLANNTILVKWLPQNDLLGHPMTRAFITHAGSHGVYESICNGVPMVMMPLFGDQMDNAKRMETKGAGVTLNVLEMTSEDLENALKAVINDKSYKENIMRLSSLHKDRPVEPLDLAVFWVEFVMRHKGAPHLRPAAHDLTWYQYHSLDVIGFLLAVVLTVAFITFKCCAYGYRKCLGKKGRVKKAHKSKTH

[3] = biological target: T3, UDP-glucuronosyltransferase 1A9 (Homo sapiens, UniProt O60656); test: Activity at UGT1A9 in human liver microsomes at 50 uM incubated for 3 mins prior to NADPH-addition measured up to 120 mins by HPLC/UV analysis; type: ADME, Microsome
T3 sequence (O60656 whole entry): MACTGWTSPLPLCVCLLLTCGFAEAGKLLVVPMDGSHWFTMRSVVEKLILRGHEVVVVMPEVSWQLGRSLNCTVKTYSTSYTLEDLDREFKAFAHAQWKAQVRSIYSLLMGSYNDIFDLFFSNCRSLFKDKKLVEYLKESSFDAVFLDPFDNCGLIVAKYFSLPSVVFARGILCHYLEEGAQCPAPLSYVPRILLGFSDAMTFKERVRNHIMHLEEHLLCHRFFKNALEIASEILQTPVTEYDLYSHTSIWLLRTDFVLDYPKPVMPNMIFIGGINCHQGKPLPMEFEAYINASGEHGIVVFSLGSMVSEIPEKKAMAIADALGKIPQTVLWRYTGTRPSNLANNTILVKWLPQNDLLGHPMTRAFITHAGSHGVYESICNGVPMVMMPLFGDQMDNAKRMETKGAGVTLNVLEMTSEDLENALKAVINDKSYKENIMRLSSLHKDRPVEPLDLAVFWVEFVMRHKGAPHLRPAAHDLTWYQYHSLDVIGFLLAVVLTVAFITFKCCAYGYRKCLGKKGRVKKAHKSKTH

Cytochrome P450 3A4 [4] = biological target: T4, Cytochrome P450 3A4 (Homo sapiens, UniProt P08684); test: Inhibition of CYP3A4 in human liver microsomes using testosterone as substrate incubated for 3 mins prior to NAPDH-addition measured after 30 mins by RP-HPLC analysis; type: ADME, Microsome
T4 sequence (P08684 whole entry): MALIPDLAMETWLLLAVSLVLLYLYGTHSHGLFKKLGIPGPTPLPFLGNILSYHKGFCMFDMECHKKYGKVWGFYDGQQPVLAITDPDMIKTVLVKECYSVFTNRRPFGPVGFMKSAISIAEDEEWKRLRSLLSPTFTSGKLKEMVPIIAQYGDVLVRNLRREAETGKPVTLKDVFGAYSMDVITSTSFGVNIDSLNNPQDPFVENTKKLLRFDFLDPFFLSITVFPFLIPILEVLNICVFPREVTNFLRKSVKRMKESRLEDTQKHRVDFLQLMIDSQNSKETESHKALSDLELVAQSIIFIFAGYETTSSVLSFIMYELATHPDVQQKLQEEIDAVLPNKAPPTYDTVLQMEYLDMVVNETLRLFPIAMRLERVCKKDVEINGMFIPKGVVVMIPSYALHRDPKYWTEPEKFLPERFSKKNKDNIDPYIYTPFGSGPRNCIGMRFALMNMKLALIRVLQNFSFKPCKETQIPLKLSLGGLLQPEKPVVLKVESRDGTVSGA
Method in brief: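 CYP3A4 inhibition used pooled human liver microsomes at 0.3 mg/mL protein with testosterone as substrate (50 mM stock; 100 μM listed). Incubation ran 30 min across varying inhibitor concentrations, and kinetic analysis gave the IC50.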

Cytochrome P450 3A4 [5] = biological target: T4, Cytochrome P450 3A4; test: Inhibition of CYP3A4 in human liver microsomes using triazolam as substrate incubated for 3 mins prior to NAPDH-addition measured after 30 mins by RP-HPLC analysis; type: ADME, Microsome
Method in brief: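 For CYP3A4 with triazolam as substrate (50 mM stock; 200 μM listed), pooled human liver microsomes were used at 0.4 mg/mL protein. Incubation was 30 min with varying inhibitor concentrations, and IC50 came from kinetic analysis.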

Cytochrome P450 2C8 [6] = biological target: T5, Cytochrome P450 2C8 (Homo sapiens, UniProt P10632); test: Inhibition of CYP2C8 in human liver microsomes using amodiaquine as substrate incubated for 3 mins prior to NAPDH-addition measured after 30 mins by RP-HPLC analysis; type: ADME, Microsome
T5 sequence (P10632 whole entry): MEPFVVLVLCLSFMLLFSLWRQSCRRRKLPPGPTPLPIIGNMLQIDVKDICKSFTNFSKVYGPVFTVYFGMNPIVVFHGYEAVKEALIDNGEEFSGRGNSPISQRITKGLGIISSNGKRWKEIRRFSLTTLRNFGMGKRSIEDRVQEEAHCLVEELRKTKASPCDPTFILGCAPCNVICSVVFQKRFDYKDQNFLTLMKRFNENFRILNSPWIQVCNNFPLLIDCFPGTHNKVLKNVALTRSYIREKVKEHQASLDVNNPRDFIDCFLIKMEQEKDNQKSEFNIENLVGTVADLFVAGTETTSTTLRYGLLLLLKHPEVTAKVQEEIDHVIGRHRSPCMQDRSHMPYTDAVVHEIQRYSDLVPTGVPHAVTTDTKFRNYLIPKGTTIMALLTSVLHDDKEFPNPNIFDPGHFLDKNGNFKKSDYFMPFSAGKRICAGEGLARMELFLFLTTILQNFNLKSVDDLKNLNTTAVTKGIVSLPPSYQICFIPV
Method in brief: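 CYP2C8 was assayed in pooled human liver microsomes at 0.4 mg/mL protein with amodiaquine as substrate (5 mM stock; 200 μM listed). Incubation was 30 min with varying inhibitor concentrations, and IC50 was obtained by kinetic analysis.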

Cytochrome P450 2C8 [7] = biological target: T5, Cytochrome P450 2C8; test: Activation of CYP2C8 in human liver microsomes incubated for 3 mins prior to NAPDH-addition measured after 30 mins by RP-HPLC analysis; type: ADME, Microsome; settings: 0.5 h
[8] = biological target: Human immunodeficiency virus type 1 integrase (Human immunodeficiency virus 1) (UniProt Q7ZJM1); test: (§1) Inhibition of HIV1 integrase-mediated strand transfer
Human immunodeficiency virus type 1 integrase (Human immunodeficiency virus 1), sequence (Q7ZJM1 as listed by the source): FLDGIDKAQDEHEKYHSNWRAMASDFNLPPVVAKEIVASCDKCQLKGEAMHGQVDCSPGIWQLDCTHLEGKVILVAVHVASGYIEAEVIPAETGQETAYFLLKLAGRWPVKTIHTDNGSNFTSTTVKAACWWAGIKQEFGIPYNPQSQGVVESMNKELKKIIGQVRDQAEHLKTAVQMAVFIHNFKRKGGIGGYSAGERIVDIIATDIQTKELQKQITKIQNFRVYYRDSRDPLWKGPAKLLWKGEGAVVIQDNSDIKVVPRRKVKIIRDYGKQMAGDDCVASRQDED

[9] = biological target: Human immunodeficiency virus type 1 integrase (Human immunodeficiency virus 1, UniProt Q7ZJM1); test: as §1
Human immunodeficiency virus type 1 integrase, sequence (Q7ZJM1 whole entry): as the sequence (Q7ZJM1 as listed by the source) above

SMILES: O=C(O)/C(O)=C/C(=O)c1cc(Cc2ccc(F)cc2F)cn(Cc2ccccc2F)c1=O
- Activity [1]: Not Active
- Activity [2]: Not Active
- Activity [3]: Not Active
- pIC50 (Cytochrome P450 3A4 [4]): < 3.70
- pIC50 (Cytochrome P450 3A4 [5]): < 3.70
- pIC50 (Cytochrome P450 2C8 [6]): < 4.19
- Activity (Cytochrome P450 2C8 [7]): Not Active
- IC90 [8]: 97 nM
- pIC50 [9]: 8.22
